# Assay results from PubChem BioAssay AID651740 (Broad Institute, 2012).
# Hit rate of the full screen: of about 5,600 compounds, about 1,200 (21%) were called active. Another 3% or so got no clear call; they are omitted.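 How the source made its calls: active means mean inhibition above about 95%, with at least 55% of replicates also reaching it (limit read from the data); inconclusive means meets just one of the two conditions; inactive means meets neither condition.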 Only a sample is shown.
# Assay: inhibitors of intracellular T. cruzi replication, confirmation, NIH3T3 host cells, beta-gal parasites, cherry-pick, set 2 (AID 651740);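 further: plate controls were neutral control median for no effect and positive control median for full effect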
# Conditions: T. cruzi beta-gal in NIH3T3, GalScreen luminescence, 90 h; at 2.09 µM; stronger effect = higher value
# Method in brief: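 Material: T. cruzi Tulahuen C4 (beta-gal) in NIH/3T3 cells; input: 5,000 host cells per well; incubation: ≥90 h co-culture with compound, 60 min detection reagent; signal: luminescence, GalScreen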
row,Structure (SMILES),inhibition
1,O=C(Cc1cccnc1)N1CCCCN2[C@@H](CO)[C@H](c3ccc(C#CC4CCCC4)cc3)[C@@H]2C1,46.3% (inactive)
2,C/C=C/c1ccc([C@H]2[C@H](CO)N3CCCCN(C(=O)Cc4ccncc4)C[C@@H]23)cc1,82.3% (inactive)
3,COc1ccc(-c2ccc([C@H]3[C@H](CO)N4CCCCN(C(=O)Cc5ccncc5)C[C@@H]34)cc2)cc1,66.4% (inactive)
4,O=C(Cc1ccccn1)N1CCCCN2[C@@H](CO)[C@@H](c3ccc(C#Cc4ccccc4)cc3)[C@@H]2C1,56.8% (inactive)
5,COc1ccc(C#Cc2ccc([C@H]3[C@H](CO)N4CCCCN(C(=O)Cc5ccccc5)C[C@@H]34)cc2)cc1,111% (active)
